Measured values gathered from unrelated publications.
Lines come from different studies, so protocols differ.
Effect on: cell growth or viability

SMILES	cell line	assay	conditions	IC50
COc1ccc(C[C]2([Ti+2][C]3(Cc4ccc(OC)cc4)C=CC=C3)C=CC=C2)cc1.[Cl-].[Cl-]	HEK-293T	XTT	72 h	> 200000 nM
O=C1/C(=C/c2cc(O)c(O)c(O)c2)Oc2cccc(O)c21	HEK-293T	ATP luminescence	24 h	> 32 µg/mL
COC1=C2C[C@@H](C)C[C@H](OC)[C@H](O)[C@@H](C)/C=C(\C)[C@H](OC(N)=O)[C@@H](OC)/C=C\C=C(/C)C(=O)NC(=CC1=O)C2=O	A-431	MTT	–	48 nM
O=c1[nH]cc(S(=O)(=O)Nc2cccc(-c3nnc(-c4cccc(Cl)c4)o3)c2)c(=O)[nH]1	NCI-H292	MTT	24 h	3810 nM
[Cl-].[Cl-].[Ti+4].c1cc[cH-]c1.c1cc[cH-]c1	HEK-293T	XTT	72 h	> 200000 nM
O=C(c1cc(O)c(O)c(O)c1)c1cc2cc(-c3ccc(CO)cc3)ccc2o1	HEK-293T	ATP luminescence	72 h	1 µg/mL
COC(=O)CN=c1scc(-c2ccccc2)n1-c1ccccc1[N+](=O)[O-]	PANC-03-27	MTT	72 h	25500 nM
COc1cccc2c1C(=O)c1c(O)c3c(c(O)c1C2=O)C[C@@](O)(C(=O)CO)C[C@@H]3O[C@H]1C[C@H](N)[C@H](O)[C@H](C)O1	NCI-H292	WST-1	72 h	30 nM
O=C(c1cc(O)c(O)c(O)c1)c1cc2ccccc2o1	HEK-293T	ATP luminescence	24 h	1.3 µg/mL
COc1ccc(Oc2ccccc2NC(=O)CNC(=O)c2cccc3ccccc23)cc1	SK-N-AS	–	–	91 nM
COC(=O)CN=c1scc(-c2ccccc2)n1-c1ccc(C)cc1	PANC-03-27	MTT	72 h	10800 nM
COc1cc(Nc2nccc(-c3cnn4nc(OC)ccc34)n2)cc(C(F)(F)F)c1	M-07e	ATP luminescence	–	110 nM
COC(=O)CN=c1scc(-c2ccccc2)n1-c1ccccc1C	PANC-03-27	MTT	72 h	> 100000 nM
COc1cc(N2CCC(N3CCN(C)CC3)CC2)ccc1Nc1ncc(Cl)c(Nc2ccccc2S(=O)(=O)C(C)C)n1	human Myoblast	–	72 h	450 nM
O=C(CNC(=O)c1cccc2ccccc12)Nc1ccccc1Oc1ccccc1	SK-N-AS	–	–	107 nM
COc1cc([C@@H]2c3cc4c(cc3[C@@H](O[C@@H]3O[C@@H]5CO[C@@H](C)O[C@H]5[C@H](O)[C@H]3O)[C@H]3COC(=O)[C@H]23)OCO4)cc(OC)c1O	CCD-18Co	MTS	72 h	40300 nM
O=C(Nc1ccccc1CO)c1c[nH]c2ccc(Cl)cc12	SK-N-BE(2)-C	MTT	–	13000 nM
CCN(c1nc(N)c(C(=O)N=C(N)N)nc1Cl)C(C)C	A-431	MTT	3 h	160000 nM
Nc1ccn([C@@H]2O[C@H](CO)[C@@H](O)C2(F)F)c(=O)n1	PANC-03-27	MTT	72 h	420 nM
CC(C)C[C@H](NC(=O)[C@H](Cc1ccccc1)NC(=O)c1cnccn1)B(O)O	M-07e	ATP luminescence	–	5.3 nM
COc1cc(-c2ncn(/C=C\C(=O)OC(C)C)n2)cc(C(F)(F)F)c1	SKNO-1	–	72 h	58 nM
COc1cc2c(Oc3ccc(NC(=O)C4(C(=O)Nc5ccc(F)cc5)CC4)cc3F)ccnc2cc1OCCCN1CCOCC1	human Myoblast	–	72 h	120 nM
O=C1/C(=C/c2cc(O)c(O)c(O)c2)Oc2ccccc21	HEK-293T	ATP luminescence	24 h	23 µg/mL
O=C(CNC(=O)c1cccc2ccccc12)Nc1ccccc1Oc1cccc(O)c1	SK-N-AS	–	–	192 nM
CC1=CC(C)(C)N(Cc2ccccc2)c2ccc(O)cc21	Huh-7	MTT	72 h	16000 nM
Cc1cc(Nc2ncc(Cl)c(Nc3ccccc3S(=O)(=O)C(C)C)n2)c(OC(C)C)cc1C1CCNCC1	human Myoblast	–	72 h	1840 nM
CC(C)[C@H](N)C(=O)N1CCC[C@H]1B(O)O	TF-1	ATP luminescence	48 h	> 60000 nM
COc1cccc(Oc2ccccc2NC(=O)CNC(=O)c2cccc3ccccc23)c1	SK-N-AS	–	–	125 nM
O=C(NCc1ccc(CO)cc1)c1c[nH]c2ccc(Cl)cc12	SK-N-BE(2)-C	MTT	–	17000 nM
CC(=O)CC(=O)[c-]1cccc1.[Fe+2].c1cc[cH-]c1	PNT2	MTT	96 h	> 100000 nM
